Zone of inhibition data for one molecule are collected here from ChEMBL document CHEMBL1828620, “Synthesis of novel 6-phenyl-2,4-disubstituted pyrimidine-5-carbonitriles as potential antimicrobial agents” (2011).

Structures are written as SMILES.

The test deals with Candida albicans. As to the kind of experiment: Antifungal activity against Candida albicans IFO 0583 at 100 ug/disc after 48 hrs by agar disc diffusion method. It is filed as functional. Particulars: IFO 0583, 48 h, read-out: DIZ. The gist of the method:
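Agar disc diffusion: sterile 8 mm filter-paper discs moistened with compound solution in DMSO, placed on agar plates each pre-inoculated with one organism; plates held at 37 °C; growth inhibition zone diameter measured after 24 h (bacteria) or 48 h (C. albicans).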
For orientation: In agar diffusion tests the substance spreads into inoculated agar from a disc or well.

As to `Clc1ccccc1C(c1ccccc1)(c1ccccc1)n1ccnc1` [CLOTRIMAZOLE], the zone of inhibition at 100 µg/disc was 21 mm.
